Assay outcomes: PubChem BioAssay, several laboratories
RTF Ca sens act – increases calcium sensitivity of human cardiac regulated thin filaments; P19429+P45379; IANBD-labeled TnC RTF fluorescence at EC20 calcium; 0% EC20 calcium, 100% full calcium; activation, % at 7.2 µM; actives 0.24% (n = 340,000);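 active means activation above the mean over all tested compounds plus 3 SD, cut at about 30% in these data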;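 further: rise in fluorescence read as greater calcium sensitivity of cardiac thin filaments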
Tn7 DDE FP – DD(E)-Tn7 binding inhibition, primary FP screen; FP displacement of FITC-Tn7 peptide from fibrin DD(E); 0% = median of compound wells per plate; P02675; actives 0.13% (n = 370,000); inhibition, % at 8.3 µM;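 active means inhibition above the mean of compounds falling within the control limits plus 3 SD of them, cut at about 14% in these data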;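 further: 0% = plate median of compound wells and 100% = 10 µM Aha-Tn7 peptide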
Target sequence (P02675 whole entry, looked up): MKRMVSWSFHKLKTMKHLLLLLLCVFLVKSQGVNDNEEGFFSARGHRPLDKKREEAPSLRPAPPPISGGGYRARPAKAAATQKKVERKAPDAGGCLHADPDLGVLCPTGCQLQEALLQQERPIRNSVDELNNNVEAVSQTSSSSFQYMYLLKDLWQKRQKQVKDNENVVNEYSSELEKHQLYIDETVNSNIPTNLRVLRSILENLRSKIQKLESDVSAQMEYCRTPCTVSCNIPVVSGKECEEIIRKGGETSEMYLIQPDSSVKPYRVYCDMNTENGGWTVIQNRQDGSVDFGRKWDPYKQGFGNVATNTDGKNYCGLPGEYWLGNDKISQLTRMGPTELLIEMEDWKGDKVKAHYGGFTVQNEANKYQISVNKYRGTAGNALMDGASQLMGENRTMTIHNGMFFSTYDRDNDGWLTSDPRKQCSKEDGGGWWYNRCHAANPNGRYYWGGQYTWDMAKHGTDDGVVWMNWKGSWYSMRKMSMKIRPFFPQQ
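Also added: labelled Tn7 tracer, 0.1 µM; Assay system: human fibrin DD(E) protein; Amount: 2 µM fibrin DD(E); Schedule: 10 min compound pre-incubation, 3 h probe incubation at room temperature; Repeats: one replicate per compound; Read-out basis: percent inhibition; Measured by: fluorescence polarization of the labelled Tn7 tracer.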
C-LANA FP – inhibitors of KSHV LANA C-terminal domain DNA binding; actives 0.078% (n = 340,000); inhibition, % at 9 µM; MBP-C-LANA/FAM-LBS DNA binding, fluorescence polarization;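 active means highest replicate inhibition at or above 60% at 9 µM, even if other replicates fall short; inactive means all replicates below 60% inhibition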;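 further: 0% = neutral control wells and 100% = 4 µM acridine orange control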
DDE Tn6 FP inh – disrupts Tn6 cyclic peptide binding to fibrin D-Dimer-E complex. P02675. Fibrin DD(E) TRITC-Tn6 fluorescence polarization displacement. inhibition, % at 8.3 µM. actives 0.21% (n = 370,000). AID 720509;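 active means inhibition above a per-campaign cutoff: mean of compounds within control limits plus 3 SD, cut at about 15% in these data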;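 further: 0% = median of all compound wells on the plate and 100% = blocking peptide control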
Keap1 Nrf2 FP – Keap1-Nrf2 (human) interaction inhibition. Q14145. Keap1 Kelch-Nrf2 peptide fluorescence polarization, 1536-well. inhibition, % at 9.4 µM. actives 0.15% (n = 340,000). AID 504523; in the data active means inhibition above about 12%;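 further: human Keap1 Kelch domain with fluorescein labeled Nrf2 9mer peptide probe; 0% = neutral control wells and 100% = peptide positive control; higher means more block of Keap1 binding to Nrf2 peptide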
Cardiac RTF inh – cardiac RTF calcium desensitization. AID 493244. P19429+P45379. IANBD-labeled cardiac RTF, Ca2+ fluorescence. inhibition, % at 7.15 µM. actives 0.12% (n = 340,000);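 active means inhibition above the mean inhibition of all tested compounds plus 3 SD, cut at about 17% in these data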;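 further: assay run at fixed EC70 calcium of 1.6 mM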
Numbers without * were called inactive; i = inactive; nt = no result shown; + = active, no number; ! = not active in a repeat. The list is not random: actives were taken first. Their share in the collection is about 0.73%.

SMILES	RTF Ca sens act	Tn7 DDE FP	C-LANA FP	DDE Tn6 FP inh	Keap1 Nrf2 FP	Cardiac RTF inh
c1ccc2c(c1)CCCN2Cc1nnc2n1CCCCC2	37*	12	21	-2	5	-54
CCCC[C@H](C(=O)N(C)c1cccc(OC)c1)[C@@H](O)c1ccc(Cl)cc1	nt	-3	nt	13	nt	nt
COc1cc(-c2cc(=O)c3ccc(O)cc3o2)cc(OC)c1OC	nt	4	nt	-2	nt	nt
CC(=O)Nc1sc(/C(C#N)=C/c2ccc(Cl)c(Cl)c2)nc1-c1ccc(C)cc1	76*	8	1	-7	-15	-24
O=C(NCc1ccccc1)[C@@H]1CCCN1C(=O)[C@H]1CCCN1C(=O)N1CCCCC1	nt	-2	nt	-1	nt	nt
CCCCN1CC[C@H](C)Oc2cc(Br)ccc2S1(=O)=O	nt	-2	nt	2	nt	nt
COc1cccc(C=C2SC(=S)N(Cc3ccco3)C2=O)c1OC	nt	-6	nt	-4	nt	nt
CN1Cc2c(N)cccc2C(c2ccccc2)C1 (centres undefined)	31*!	-1	8	-2	3	-15
CCN1/C(=C/c2ccc3cc(C)ccc3[n+]2CC)Sc2ccccc21	47*	-45	-74	-16	-37	-52
CS/C(=N\S(=O)(=O)c1ccc(N)cc1)NS(=O)(=O)c1cccs1	-3	nt	113*	nt	7	-5
O=C1/C(=C/c2ccc(N3CCCC3)cc2)NC(=S)N1C1CC1	56*	-19	-4	-10	-32	-152
COc1ccc(-c2noc(CCC(=O)NCCc3ccccc3)n2)cc1	38*	1	2	-1	-6	-4
CCN(CC)C(=O)[C@H]1C[C@@H]2[C@H](C[C@@H](c3ccccc3)[C@H]1C)N(c1ccc(F)cc1)C(=O)N2CCCOc1ccccc1	nt	-7	nt	8	nt	nt
CCNC(=O)CC1C(=O)N(c2ccc(F)cc2)C(=S)N1CCc1ccncc1 (centres undefined)	-1	0	2	4	-1	-1
CCN1CCN(Cc2ccc(NC(=O)c3ccc(C)c(NC(=O)C(=O)c4c[nH]c5ccccc45)c3)cc2C(F)(F)F)CC1	6	0	1	-6	-6	0
Cc1ccc(CCC(=O)Nc2cc(Cl)ccc2Cl)o1	39*	2	1	6	-4	-7
O=C1S/C(=C/c2ccc(N3CCOCC3)o2)C(=O)N1Cc1ccc(F)cc1	72*	-5	-1	4	-7	-51
Cc1ccc(C)c(OCCC(=O)NNC(=O)c2ccncc2)c1	1	-2	0	1	-1	-4
CCCC1CCC2(CCCN2CCOC(=S)NCc2cccc(C)c2)CC1 (centres undefined)	nt	-2	nt	-1	nt	nt
CC(=O)Oc1ccc(N2C(=O)C3C(C2=O)C(C(=O)c2ccc(Cl)cc2)N2CCCC32)cc1 (centres undefined)	45*	-4	9	0	-8	-39
COc1ccccc1N1C(C)=CC(=C(C#N)c2nc3ccccc3s2)C=C1C	53*	0	2	2	2	-44
COc1ccc2c(CC(=O)Nc3ncc(C)s3)coc2c1	-8	2	78*	10	1	-3
Cc1ccc(/C=C2/NC(=O)N(Cc3ccccc3F)C2=O)s1	35*	5	16	1	-1	-72
CC(CCN1CCC(C(O)(c2ccccc2)c2ccccc2)CC1)Oc1ccccc1C#N (centres undefined)	nt	-11	nt	-7	nt	nt
CC(=O)Nc1cc(-c2ccncc2)cn2c(-c3ccccc3)cnc12	nt	-4	nt	-9	nt	nt
SMILES	RTF Ca sens act	Tn7 DDE FP	C-LANA FP	DDE Tn6 FP inh	Keap1 Nrf2 FP	Cardiac RTF inh
CCN(CC)c1ccc(/C=C(\C#N)C(=O)c2ccc(Br)cc2)cc1	559*	-12	6	-5	-19	-488
O=C1[C@H]2[C@@H](c3ccc(C(F)(F)F)cc3)N[C@]3(CCCN(Cc4ccc(C(F)(F)F)cc4)C3=O)[C@H]2C(=O)N1Cc1ccccc1	nt	7	nt	-5	nt	nt
Cc1cc(C)cc(N=Cc2[nH]c3ccc(Br)c(Cl)c3c2O)c1	64*	-2	2	-2	-1	-88
Cc1cc(-c2n[nH]c(=S)n2N=Cc2c3ccccc3cc3ccccc23)n[nH]1	nt	5	nt	5	nt	nt
C=C(C)C(=O)Nc1cccc(C2=NOC3(C2)C[C@@H](C(N)=O)N(C(=O)C2(C)CC2)C3)c1 (some centres undefined)	3	-2	105*	3	-1	-4
Cc1ccc(S(=O)(=O)N(C)c2ccccc2)cc1	-1	-10	0	-12	1	0
O=C1c2cccc3c(N4CCCCC4)ccc(c23)C(=O)N1CCO	76*	-3	28	8	7	-101
COc1cc(OC)cc(OC(=O)C2CCN(C(=O)c3ccc(Cl)cc3)CC2)c1	-2	3	-2	1	-3	-7
C=C1[C@@H](OC(C)=O)C=C[C@@]2(C)C=CC(=O)[C@@](C)(OC(C)=O)[C@@H]2[C@@H](OC(C)=O)[C@]2(O)[C@@H](C)C(=O)O[C@H]2[C@H]1Cl	nt	2	nt	0	nt	nt
Cc1ccc(O)c(N=Cc2cc(Cc3ccccc3)cc([N+](=O)[O-])c2O)c1	-11	-6	-1	-7	0	11
CCOC(=O)c1c(C)cc2c(CO)n[nH]c(=O)c2c1C	nt	-3	nt	-2	nt	nt
CCOC(=O)/C(=C/C=C1\Sc2ccccc2N1CC)C(C)=O	128*	nt	-9	nt	-59	-220
CCNC(=O)C1(C)CCN(C(=O)c2cccc(OC(F)(F)F)c2)C1 (centres undefined)	nt	6	nt	4	nt	nt
CCN1CCN(c2ccc(S(=O)(=O)N3CCCCC3)cc2NC(=O)/C=C/c2ccc(F)cc2)CC1	-5	-3	1	-1	-2	-8
O=c1[nH]ncc2c3ccccc3n(Cc3cccc(Cl)c3)c12	56*	-14	2	-1	-13	-54
CC(C)(C)OC(=O)NCc1cc2c(cc1/C=C/S(=O)(=O)NC1CCCC1)OCO2	nt	-7	nt	5	nt	nt
CN1CCN(C2=CC3=CC(=C(C#N)C#N)CCC3CC2)CC1 (centres undefined)	+	nt	-71	nt	-465	i
O=S(=O)(c1ccccc1)N1CCN(S(=O)(=O)c2ccc3c(c2)OCCO3)CC1	nt	3	nt	2	nt	nt
CCOC(=O)/C(=C\C=C1/Sc2ccccc2N1CC)C(C)=O	245*	-51	-48	-1	-129	-206
CCCCNS(=O)(=O)c1ccc(Br)cc1N1CCC[C@H]1CO	1	-3	0	0	3	-9
COc1ccc(-n2c(SCc3ccc([N+](=O)[O-])cc3)nnc2-c2ccco2)cc1	nt	4	nt	1	nt	nt
CCOc1ccc(N(C)c2ccc(/C=C3/SC(=S)NC3=O)cc2)cc1	45*	1	-2	0	-5	-59
Cc1ccc(-c2cc(-c3nnc(SCC(=O)Nc4ccc(OCc5ccccc5)cc4)n3N)[nH]n2)cc1	nt	2	nt	3	nt	nt
